Data published in ChEMBL document CHEMBL5674869, “The Histone Methyltransferase Inhibitor A-366 Uncovers a Role for G9a/GLP in the Epigenetics of Leukemia” (PLoS One, 2015).
Active and inactive are the calls of the source. No cut-off for these calls is given here.

What was measured:
LNCaP = assay: Antiproliferative against human LNCaP cells after 5 days by Cell-Titer Glo assay; assay type: functional, cell-based; conditions: 120 h
Summary of the method: (§1)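 ATCC tumor lines were grown in their recommended media with 10% FBS and STR-authenticated. Cells were exposed to compound for the stated number of days. Viable cells were read by CellTiter-Glo endpoint. Inhibition was the ratio of treated to untreated wells, with cell-free wells set as 100% inhibition. The EC50 was taken from the dose response.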

NCI-H1975 = assay: Antiproliferative against human NCI-H1975 cells after 5 days by Cell-Titer Glo assay; assay type: functional, cell-based; conditions: NCI-H1975, 120 h; summary of the method: as §1
NCI-H522 = assay: Antiproliferative against human NCI-H522 cells after 5 days by Cell-Titer Glo assay; assay type: functional, cell-based; conditions: NCI-H522, 120 h; summary of the method: as §1
[1] = target: T1, Histone-lysine N-methyltransferase EHMT2 (Homo sapiens) (UniProt Q96KQ7); assay: Inhibition of G9a in human MOLT-16 cells assessed as decrease in […] levels after 72 hrs by Western blot analysis; assay type: cell-based
T1 sequence (whole entry): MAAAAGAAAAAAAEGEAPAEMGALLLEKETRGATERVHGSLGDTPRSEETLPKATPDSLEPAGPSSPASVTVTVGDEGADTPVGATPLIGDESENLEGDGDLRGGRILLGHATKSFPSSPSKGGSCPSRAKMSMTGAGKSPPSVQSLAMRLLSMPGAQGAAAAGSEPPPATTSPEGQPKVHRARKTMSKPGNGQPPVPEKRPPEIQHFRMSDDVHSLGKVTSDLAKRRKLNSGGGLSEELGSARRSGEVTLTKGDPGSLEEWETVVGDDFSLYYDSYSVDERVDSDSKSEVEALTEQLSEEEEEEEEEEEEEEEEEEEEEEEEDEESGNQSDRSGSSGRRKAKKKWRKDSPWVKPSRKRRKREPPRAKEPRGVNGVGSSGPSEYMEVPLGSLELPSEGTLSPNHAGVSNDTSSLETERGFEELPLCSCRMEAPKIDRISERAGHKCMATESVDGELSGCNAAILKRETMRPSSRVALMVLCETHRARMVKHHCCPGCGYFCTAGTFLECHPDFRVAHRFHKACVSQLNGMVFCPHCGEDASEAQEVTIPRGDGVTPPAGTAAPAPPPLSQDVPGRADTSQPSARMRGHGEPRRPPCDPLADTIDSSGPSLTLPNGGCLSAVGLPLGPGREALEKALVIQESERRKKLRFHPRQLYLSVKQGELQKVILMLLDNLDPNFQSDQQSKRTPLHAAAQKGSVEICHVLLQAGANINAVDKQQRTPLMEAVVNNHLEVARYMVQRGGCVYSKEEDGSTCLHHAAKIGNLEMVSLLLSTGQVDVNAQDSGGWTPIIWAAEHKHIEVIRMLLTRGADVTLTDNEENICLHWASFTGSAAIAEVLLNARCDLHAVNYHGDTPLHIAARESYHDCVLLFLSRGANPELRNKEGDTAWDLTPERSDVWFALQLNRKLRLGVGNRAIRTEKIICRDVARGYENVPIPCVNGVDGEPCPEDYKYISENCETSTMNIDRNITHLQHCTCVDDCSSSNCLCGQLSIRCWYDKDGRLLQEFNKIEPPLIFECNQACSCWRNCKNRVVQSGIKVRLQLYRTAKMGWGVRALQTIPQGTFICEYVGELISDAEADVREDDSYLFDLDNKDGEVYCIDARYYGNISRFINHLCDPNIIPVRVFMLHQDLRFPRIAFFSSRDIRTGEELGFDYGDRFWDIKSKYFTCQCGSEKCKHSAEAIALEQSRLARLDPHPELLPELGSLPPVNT
Summary of the method: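 MOLT-16 T-ALL cells treated 3 days with compound over a concentration range and lysed. Lysates normalized and immunoblotted for H3K9me2, total H3 and G9a.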

[2] = Antiproliferative against human TC71 cells after 7 days by Cell-Titer Glo assay; assay type: functional, cell-based; conditions: TC-71, 168 h; summary of the method: as §1
NCI-H929 = assay: Antiproliferative against human NCI-H929 cells after 5 days by Cell-Titer Glo assay; assay type: functional, cell-based; conditions: NCI-H929, 120 h; summary of the method: as §1
HL-60 = assay: Antiproliferative against human HL-60 cells after 5 days by Cell-Titer Glo assay; assay type: functional, cell-based; conditions: HL-60, 120 h; summary of the method: as §1
OPM-2 = assay: Antiproliferative against human OPM-2 cells after 5 days by Cell-Titer Glo assay; assay type: functional, cell-based; conditions: OPM-2, 120 h; summary of the method: as §1
MV4-11 = assay: Antiproliferative against human MV4-11 cells after 5 days by Cell-Titer Glo assay; assay type: functional, cell-based; conditions: MV4-11, 120 h; summary of the method: as §1
[3] = target: T1, Histone-lysine N-methyltransferase EHMT2 (Homo sapiens); assay: Inhibition of G9a in human PC-3 cells assessed as decrease in total H3 levels at 10 uM by In cell Western assay; assay type: cell-based
Summary of the method: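 PC-3 cells (5,000/well) adhered overnight, then treated in triplicate with DMSO or compound over a concentration range for 72 h at 37 °C, 5% CO2. Cells fixed in 3% formaldehyde, blocked in 1% BSA and co-stained 4 h for H3K9me2 (1:500) and total H3 (1:1000). Fluorescent secondaries read by Odyssey: 800 nm H3K9me2, 700 nm total H3.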

Kasumi 1 = assay: Antiproliferative against human Kasumi-1 cells after 5 days by Cell-Titer Glo assay; assay type: functional, cell-based; conditions: Kasumi 1, 120 h; summary of the method: as §1
NCI-H358 = assay: Antiproliferative against human NCI-H358 cells after 5 days by Cell-Titer Glo assay; assay type: functional, cell-based; conditions: NCI-H358, 120 h; summary of the method: as §1
[4] = target: T1, Histone-lysine N-methyltransferase EHMT2 (Homo sapiens); assay: Inhibition of G9a in human MCF7 cells assessed as decrease in […] levels at 0.3 to 3 uM after 72 hrs by Western blot analysis; assay type: cell-based; conditions: dose 0.3-3 µM
[5] = target: T1, Histone-lysine N-methyltransferase EHMT2 (Homo sapiens); assay: Inhibition of G9a in human PC-3 cells assessed as decrease in H3K9me2 levels after 72 hrs by Western blot analysis
ZR-75-30 = assay: Antiproliferative against human ZR-75-30 cells after 7 days by Cell-Titer Glo assay; assay type: functional, cell-based; conditions: ZR-75-30, 168 h; summary of the method: as §1
DU-145 = assay: Antiproliferative against human DU-145 cells after 5 days by Cell-Titer Glo assay; assay type: functional, cell-based; conditions: DU-145, 120 h; summary of the method: as §1
SK-BR-3 = assay: Antiproliferative against human SK-BR-3 cells after 5 days by Cell-Titer Glo assay; assay type: functional, cell-based; conditions: SK-BR-3, 120 h; summary of the method: as §1
[6] = target: T1, Histone-lysine N-methyltransferase EHMT2 (Homo sapiens); assay: Inhibition of G9a in human MDA-MB-231 cells assessed as slight decrease in […] levels at 0.3 to 3 uM after 72 hrs by Western blot analysis; assay type: cell-based; conditions: dose 0.3-3 µM
THP-1 = assay: Antiproliferative against human THP-1 cells after 5 days by Cell-Titer Glo assay; assay type: functional, cell-based; conditions: THP-1, 120 h; summary of the method: as §1
NCI-H441 = assay: Antiproliferative against human NCI-H441 cells after 5 days by Cell-Titer Glo assay; assay type: functional, cell-based; conditions: NCI-H441, 120 h; summary of the method: as §1
Calu-6 = assay: Antiproliferative against human Calu-6 cells after 5 days by Cell-Titer Glo assay; assay type: functional, cell-based; conditions: Calu-6, 120 h; summary of the method: as §1
LN-229 = assay: Antiproliferative against human LN-229 cells after 5 days by Cell-Titer Glo assay; assay type: functional, cell-based; conditions: LN-229, 120 h; summary of the method: as §1

Structure (SMILES) | EC50 (LNCaP) [µM] | EC50 (NCI-H1975) [µM] | EC50 (NCI-H522) [µM] | inhibition [1] | EC50 [2] [µM] | EC50 (NCI-H929) [µM] | EC50 (HL-60) [µM] | EC50 (OPM-2) [µM] | EC50 (MV4-11) [µM] | inhibition [3] | EC50 (Kasumi 1) [µM] | EC50 (NCI-H358) [µM] | inhibition [4] | inhibition [5] | EC50 (ZR-75-30) [µM] | EC50 (DU-145) [µM] | EC50 (SK-BR-3) [µM] | inhibition [6] | EC50 (THP-1) [µM] | EC50 (NCI-H441) [µM] | also measured
COc1cc2c(cc1OCCCN1CCCC1)N=C(N)C21CCC1 | > 10 | > 10 | > 10 | Active | > 10 | > 10 | > 10 | > 10 | > 10 | inactive | > 10 | > 10 | Active | Dose-Dependent Effect | > 10 | > 10 | > 10 | Active | > 10 | > 10 | EC50 (Calu-6): > 10 µM; EC50 (LN-229): > 10 µM
COc1cc2c(NC3CCN(C(C)C)CC3)nc(C3CCCCC3)nc2cc1OCCCN1CCCC1 | 0.3 | > 10 | 1.5 | Active | 0.6 | 4.6 | 6.5 | 5.6 | 1.7 | Active | 1.1 | 4.3 | Active | Active | 1.2 | 0.7 | 0.6 | Active | 4.9 | 8.7 | EC50 (Calu-6): 1.5 µM; EC50 (LN-229): 0.5 µM
